≈ marks a conversion by molar mass, not a printed value. Calls of active or inactive are those of the source. The calls are words filed in the database; no cut-off is given here.
What was measured:
Klebsiella pneumoniae [1] = experiment: Binding affinity to OXA-48 in Klebsiella pneumoniae assessed as ezyme-compound adduct formation from loss of catechol group with increase in mass at 1:100 ezyme-compound ratio using nitrocefin as substrate at pH 7 and 25 degree C by MALDI-TOF MS analysis
Method in brief: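 OXA-48 from K. pneumoniae incubated with ligand at 1:100 enzyme/inhibitor molar ratio in 50 mM Tris-HCl, 150 mM NaCl, 1 mM EDTA pH 7.0, 25 °C, 30 min; activity followed on aliquots by nitrocefin hydrolysis (482 nm) in phosphate/bicarbonate pH 7.4; samples then washed with 5 mM ammonium bicarbonate by ultrafiltration, freeze-dried, analysed by MALDI-TOF; triplicate.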

[2] = Inhibition of carbapenem-resistant Acinetobacter baumannii ATCC 17978 OXA-24/40 expressed in Escherichia coli BL21 using nitrocefin as substrate measured after 15 mins by spectrophotometry analysis
[3] = system: Acinetobacter baumannii ATCC 17978; experiment: Inhibition of carbapenem-resistant Acinetobacter baumannii ATCC 17978 OXA-24/40 expressed in Escherichia coli BL21 assessed as inactivation rate constant using nitrocefin as substrate measured after 15 mins by spectrophotometry analysis
[4] = system: Acinetobacter baumannii ATCC 17978; experiment: Inhibition of Acinetobacter baumannii ATCC 17978 OXA-24/40 expressed in Escherichia coli BL21 assessed as ratio of Kinact/Ki using nitrocefin as substrate measured after 15 mins by spectrophotometry analysis
[5] = molecular target: Beta-lactamase OXA-23 (Acinetobacter baumannii) (UniProt Q9L4P2); experiment: (§1) Inhibition of OXA-23 in carbapenem-resistant Acinetobacter baumannii ATCC 17978 transfected with pET-RA-KmR plasmid encoding rifampicin and kanamycin resistance assessed as potentiation of imipenem-induced antibacterial activity by measuring imipenem MIC at 16 ug/mL in Mueller-Hinton broth by CLSI protocol based method (reference value: 8 ug/mL)
Method in brief: (§2)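 MIC of the reporter antibiotic measured by CLSI broth microdilution in Mueller-Hinton II broth, with and without inhibitor at 16 µg mL-1. Reporters were ampicillin for class A (TEM-1, CTX-M-2), ceftazidime for class C (CMY-2, DHA-1) and imipenem for class D (OXA-23, OXA-24/40, OXA-48). MIC is the lowest concentration with no visible growth, mean of three independent replicates. Strains were grown in LB at 37 °C, with kanamycin or ampicillin at 50 mg L-1 where needed.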

[6] = system: Acinetobacter baumannii ATCC 17978; experiment: as §1, with “of OXA-24/40” for “of OXA-23”, “value: 64” for “value: 8”; method in brief: as §2
Klebsiella pneumoniae [7] = experiment: Inhibition of OXA-48 in beta-lactam-resistant Klebsiella pneumoniae assessed as potentiation of imipenem-induced antibacterial activity by measuring imipenem MIC at 16 ug/mL in Mueller-Hinton broth by CLSI protocol based method (reference value: 64 ug/mL); method in brief: as §2
[8] = molecular target: Beta-lactamase TEM-1 (Escherichia coli) (UniProt Q4GY26); experiment: (§3) Inhibition of TEM-1 in penicillin-resistant Escherichia coli TG1 transfected with pBGS18 plasmid encoding replication origin and kanamycin resistance assessed as potentiation of ampicillin-induced antibacterial activity by measuring ampicillin MIC at 16 ug/mL in Mueller-Hinton broth by CLSI protocol based method (Rvb > 1024 ug/mL); method in brief: as §2
Escherichia coli [9] = experiment: as §3, with “CTX-M2” for “TEM-1”, “beta-lactam-resistant” for “penicillin-resistant”; method in brief: as §2
Escherichia coli [10] = experiment: (§4) Inhibition of CMY-2 in beta-lactam-resistant Escherichia coli TG1 transfected with pBGS18 plasmid encoding replication origin and kanamycin resistance assessed as potentiation of ceftazidime-induced antibacterial activity by measuring ceftazidime MIC at 16 ug/mL in Mueller-Hinton broth by CLSI protocol based method (reference value: 32 ug/mL); method in brief: as §2
Escherichia coli [11] = experiment: as §4, with “DHA-1” for “CMY-2”; method in brief: as §2
Escherichia coli [12] = experiment: Antibacterial activity against wild type Escherichia coli TG1 in Mueller-Hinton broth by CLSI protocol based method; assay type: functional
Method in brief: (§5)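 Broth microdilution MIC in Mueller-Hinton II broth following CLSI. Strains were grown in LB broth or on LB agar at 37 °C and stored at -80 °C in LB with 15% glycerol. MIC is the lowest concentration with no visible growth, given as the mean of three independent replicates.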

Escherichia coli [13] = experiment: as §3, with “CTX-M2” for “TEM-1”, “beta-lactam-resistant” for “penicillin-resistant”, “measuring fold reduction in” for “measuring”, “relative to ampicillin MIC alone” for “(Rvb > 1024 ug/mL)”; method in brief: as §2
[14] = system: Acinetobacter baumannii ATCC 17978; experiment: Binding affinity to OXA-24/40 in carbapenem-resistant Acinetobacter baumannii ATCC 17978 assessed as ezyme-compound adduct formation from loss of catechol group with increase in mass at 1:100 ezyme-compound ratio using nitrocefin as substrate at pH 7 and 25 degree C by MALDI-TOF MS analysis
Method in brief: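 OXA-24/40 (from a 0.9 mg mL-1 stock) was incubated with ligand at a 1:100 enzyme/inhibitor molar ratio in 50 mM Tris-HCl, 150 mM NaCl, 1 mM EDTA, pH 7.0, 25 °C, for 30 min. Activity was followed by nitrocefin hydrolysis at 482 nm. Samples were then washed and concentrated with 5 mM ammonium bicarbonate, freeze-dried, and analysed by MALDI-TOF for the covalent adduct mass shift, in triplicate.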

Acinetobacter baumannii = experiment: Antibacterial activity against wild type carbapenem-susceptible Acinetobacter baumannii ATCC 17978 in Mueller-Hinton broth by CLSI protocol based method; assay type: functional; method in brief: as §5
Klebsiella pneumoniae [15] = experiment: Antibacterial activity against wild type beta-lactam-resistant Klebsiella pneumoniae in Mueller-Hinton broth by CLSI protocol based method; assay type: functional; method in brief: as §5
[16] = system: Acinetobacter baumannii ATCC 17978; experiment: Inhibition of carbapenem-resistant Acinetobacter baumannii ATCC 17978 OXA-24/40 expressed in Escherichia coli BL21 assessed as ratio of Kinact/Ki using nitrocefin as substrate measured after 15 mins by spectrophotometry analysis relative to parent compound
[17] = system: Acinetobacter baumannii ATCC 17978; experiment: Inhibition of carbapenem-resistant Acinetobacter baumannii ATCC 17978 OXA-24/40 expressed in Escherichia coli BL21 using nitrocefin as substrate measured after 15 mins by spectrophotometry analysis relative to parent compound
[18] = Drug metabolism assessed as centered band formation at 295 nm leading to conjugate imine intermediate formation at 25 degree C measured up to 2 mins for 15 mins in presence of sodium methoxide by UV-Vis spectroscopy
Method in brief: (§6)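 Methanolysis followed after adding 1 equivalent NaOMe (1 M in MeOH) at 25 °C over 15 min; UV-Vis spectra scanned 600–200 nm, 2.0 nm bandwidth, 1 cm cell, collected at 0.5, 1.0, 1.5 and 2.0 min; mixture afterwards checked by HPLC-MS.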

[19] = Drug metabolism assessed as decrease in centered band formation at 253 nm leading to -indolizine skeleton formation at 25 degree C measured up to 2 mins for 15 mins in presence of sodium methoxide by UV-Vis spectroscopy; method in brief: as §6
[20] = Drug metabolism assessed as decrease in centered band formation at 408 nm leading to -indolizine skeleton formation at 25 degree C measured up to 2 mins for 15 mins in presence of sodium methoxide by UV-Vis spectroscopy; method in brief: as §6

SMILES: COc1ccnc(/C=C2/C(=O)N3[C@@H](C(=O)O)[C@](C)(COC(=O)Cc4ccc(O)c(O)c4)S(=O)(=O)[C@H]23)c1OC
- Activity (Klebsiella pneumoniae [1]): Active
- Ki [2]: 276 nM
- Kinact [3]: 24 ms-1
- Ratio [4]: 83200 M⁻¹ s⁻¹
- MIC [5]: 4 µg/mL
- MIC [6]: 8 µg/mL
- MIC (Klebsiella pneumoniae [7]): 64 µg/mL
- MIC [8]: 2 µg/mL
- MIC (Escherichia coli [9]): 256 µg/mL
- MIC (Escherichia coli [10]): < 0.25 µg/mL
- MIC (Escherichia coli [11]): < 0.25 µg/mL

SMILES: CC(C)(O/N=C(\C(=O)N[C@@H]1C(=O)N2C(C(=O)[O-])=C(C[n+]3ccccc3)CS[C@H]12)c1csc(N)n1)C(=O)O [CEFTAZIDIME]
- MIC (Escherichia coli [12]): ≤ 0.25 µg/mL

SMILES: C[C@]1(COC(=O)Cc2ccc(O)c(O)c2)[C@H](C(=O)O)N2C(=O)/C(=C/c3ccccn3)[C@H]2S1(=O)=O
- Ki [2]: 234 nM
- Kinact [3]: 22 ms-1
- Ratio [4]: 98200 M⁻¹ s⁻¹
- MIC [5]: 0.5 µg/mL
- MIC [6]: 0.5 µg/mL
- MIC (Klebsiella pneumoniae [7]): 4 µg/mL
- MIC [8]: 2 µg/mL
- MIC (Escherichia coli [9]): 16 µg/mL
- MIC (Escherichia coli [10]): < 0.25 µg/mL
- MIC (Escherichia coli [11]): < 0.25 µg/mL
- Ratio (Escherichia coli [13]): 64

SMILES: C[C@]1(COC(=O)Cc2ccc(O)c(O)c2)[C@H](C(=O)O)N2C(=O)/C(=C/c3ccc(F)cn3)[C@H]2S1(=O)=O
- Activity (Klebsiella pneumoniae [1]): Active
- Ki [2]: 495 nM
- Kinact [3]: 25 ms-1
- Ratio [4]: 48900 M⁻¹ s⁻¹
- Activity [14]: Active
- MIC [5]: 1 µg/mL
- MIC [6]: 1 µg/mL
- MIC (Klebsiella pneumoniae [7]): 4 µg/mL
- MIC [8]: 2 µg/mL
- MIC (Escherichia coli [9]): 32 µg/mL
- MIC (Escherichia coli [10]): < 0.25 µg/mL
- MIC (Escherichia coli [11]): < 0.25 µg/mL

SMILES: NC(=O)[C@@H]1CC[C@@H]2CN1C(=O)N2OS(=O)(=O)[O-].[Na+] [AVIBACTAM SODIUM]
- MIC [5]: 4 µg/mL
- MIC [6]: 16 µg/mL
- MIC (Acinetobacter baumannii): 0.5 µg/mL
- MIC (Klebsiella pneumoniae [15]): 0.5 µg/mL
- MIC (Escherichia coli [12]): 2 µg/mL

SMILES: C[C@@H](O)[C@H]1C(=O)N2C(C(=O)O)=C(SCCNC=N)C[C@H]12 [IMIPENEM ANHYDROUS]
- MIC (Acinetobacter baumannii): 0.5 µg/mL (≈ 1.67 µM)
- MIC (Klebsiella pneumoniae [15]): 0.5 µg/mL (≈ 1.67 µM)

SMILES: C[C@]1(COC(=O)Cc2ccc(O)c(O)c2)[C@H](C(=O)O)N2C(=O)/C(=C/c3cc4ccccc4cn3)[C@H]2S1(=O)=O
- Activity (Klebsiella pneumoniae [1]): Active
- MIC [5]: 2 µg/mL
- MIC [6]: 2 µg/mL
- MIC (Klebsiella pneumoniae [7]): 8 µg/mL
- MIC [8]: 4 µg/mL
- MIC (Escherichia coli [9]): 256 µg/mL
- MIC (Escherichia coli [10]): 2 µg/mL
- MIC (Escherichia coli [11]): 2 µg/mL

SMILES: Cn1cc(-c2ccnc(/C=C3/C(=O)N4[C@@H](C(=O)O)[C@](C)(COC(=O)Cc5ccc(O)c(O)c5)S(=O)(=O)[C@H]34)c2)cn1
- Activity (Klebsiella pneumoniae [1]): Active
- Ki [2]: 217 nM
- Kinact [3]: 24 ms-1
- Ratio [4]: 110000 M⁻¹ s⁻¹
- MIC [5]: 1 µg/mL
- MIC [6]: 1 µg/mL
- MIC (Klebsiella pneumoniae [7]): 8 µg/mL
- MIC [8]: 2 µg/mL
- MIC (Escherichia coli [9]): 16 µg/mL
- MIC (Escherichia coli [10]): < 0.25 µg/mL
- MIC (Escherichia coli [11]): < 0.25 µg/mL
- Ratio (Escherichia coli [13]): 64

SMILES: O=C(NC1CCNCC1)[C@@H]1CC[C@@H]2CN1C(=O)N2OS(=O)(=O)O
- MIC [5]: 8 µg/mL
- MIC [6]: 64 µg/mL
- MIC (Klebsiella pneumoniae [7]): 8 µg/mL
- MIC [8]: 4 µg/mL
- MIC (Escherichia coli [9]): 16 µg/mL
- MIC (Escherichia coli [10]): < 0.25 µg/mL
- MIC (Escherichia coli [11]): < 0.25 µg/mL
- Ratio (Escherichia coli [13]): 64

SMILES: C[C@]1(COC(=O)Cc2ccc(O)c(O)c2)[C@H](C(=O)O)N2C(=O)/C(=C/c3cc(Br)ccn3)[C@H]2S1(=O)=O
- Activity (Klebsiella pneumoniae [1]): Active
- Ki [2]: 140 nM
- Kinact [3]: 22 ms-1
- Ratio [4]: 159000 M⁻¹ s⁻¹
- Ratio [16]: 1.6
- Ratio Ki [17]: 2
- Drug metabolism [18]: Metabolite detected
- Drug metabolism [19]: Metabolite detected
- Drug metabolism [20]: Metabolite detected
- Activity [14]: Active
- MIC [5]: 1 µg/mL
- MIC [6]: 1 µg/mL
- MIC (Klebsiella pneumoniae [7]): 4 µg/mL
- MIC [8]: 2 µg/mL
- MIC (Escherichia coli [9]): 16 µg/mL
- MIC (Escherichia coli [10]): < 0.25 µg/mL
- MIC (Escherichia coli [11]): < 0.25 µg/mL
- Ratio (Escherichia coli [13]): 64

SMILES: C[C@]1(COC(=O)Cc2ccc(O)c(O)c2)[C@H](C(=O)O)N2C(=O)/C(=C/c3nccc4ccsc34)[C@H]2S1(=O)=O
- Activity (Klebsiella pneumoniae [1]): Active
- Ki [2]: 247 nM
- Kinact [3]: 11 ms-1
- Ratio [4]: 47600 M⁻¹ s⁻¹
- Activity [14]: Active
- MIC [5]: 2 µg/mL
- MIC [6]: 8 µg/mL
- MIC (Klebsiella pneumoniae [7]): 64 µg/mL
- MIC [8]: 2 µg/mL
- MIC (Escherichia coli [9]): 256 µg/mL
- MIC (Escherichia coli [10]): < 0.25 µg/mL
- MIC (Escherichia coli [11]): < 0.25 µg/mL
